According to ChEMBL document CHEMBL3352420, “Discovery of 2-pyridylureas as glucokinase activators” (J Med Chem, 2014):
≈ marks a conversion by molar mass, not a printed value.

What was measured:
Hexokinase-4 [1] = target: T1, Hexokinase-4 (Homo sapiens, UniProt P35557); experiment: Activation of purified human glucokinase isoform 3 (13 to 466 aa) using 5 mM glucose by spectrophotometry in presence of NAD+ and glucose 6-phosphate dehydrogenase
T1 sequence (P35557 whole entry): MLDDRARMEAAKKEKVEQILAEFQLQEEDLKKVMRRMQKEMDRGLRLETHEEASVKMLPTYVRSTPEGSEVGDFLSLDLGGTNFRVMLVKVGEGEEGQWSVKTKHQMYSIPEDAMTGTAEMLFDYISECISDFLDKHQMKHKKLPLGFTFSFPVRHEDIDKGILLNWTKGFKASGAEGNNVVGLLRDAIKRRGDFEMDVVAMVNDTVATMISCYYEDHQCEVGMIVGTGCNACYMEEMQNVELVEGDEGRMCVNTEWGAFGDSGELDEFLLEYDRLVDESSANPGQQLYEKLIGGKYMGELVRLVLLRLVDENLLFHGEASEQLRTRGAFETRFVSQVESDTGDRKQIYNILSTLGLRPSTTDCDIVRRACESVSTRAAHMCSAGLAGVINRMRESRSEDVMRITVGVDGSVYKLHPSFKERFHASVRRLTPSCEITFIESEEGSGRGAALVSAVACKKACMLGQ

Hexokinase-4 [2] = target: T1, Hexokinase-4; experiment: Activation of purified human glucokinase isoform 3 (13 to 466 aa) using 5 mM glucose by spectrophotometry in presence of NAD+ and glucose 6-phosphate dehydrogenase in presence of 4% HSA; conditions: read-out: EC50
[3] = Extraction ratio in mouse liver microsomes at 1 uM up to 20 mins by LC-MS/MS analysis; format: ADME; conditions: read-out: ERH
[4] = Extraction ratio in human liver microsomes at 1 uM up to 20 mins by LC-MS/MS analysis; format: ADME; conditions: read-out: ERH
[5] = Half life in fed CD-1 mouse at 1 mg/kg, iv as single dose; format: ADME, organism-based; parameters: dose 1 mg/kg, route intravenous; conditions: in vivo
Procedure, shortened: (§1)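 Male CD-1 mice, fed, given a single 1 mg/kg iv dose as a solution in 40% PEG400/20% EtOH/40% saline (v/v). Parameters are calculated from arithmetic mean plasma concentrations, n = 3 per time point.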

[6] = Fraction unbound in human plasma; format: ADME, cell-free
[7] = AUC (infinity) in fed CD-1 mouse at 10 mg/kg, po as single dose; format: ADME, organism-based; parameters: time infinity, dose 10 mg/kg, route oral; conditions: plasma
Procedure, shortened: (§2)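 Male CD-1 mice, fed, given a single 10 mg/kg oral dose as a suspension in aqueous 1% CMC/0.05% Tween 80 (w/v). Parameters are calculated from arithmetic mean plasma concentrations, n = 3 per time point.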

Mus musculus [8] = experiment: Antidiabetic activity in C57BL/6 mouse assessed as reduction in glucose AUC level at 10 mg/kg, po by oral glucose tolerance test relative to control; format: functional; parameters: scale not given: the % may be the effect or the level left
Procedure, shortened: (§3)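 Dose–response oral glucose tolerance test in C57BL/6 mice at 3, 10 and 30 mg/kg po. Glucose AUC reduction is reported with p < 0.05 significance. Glucose min is the lowest glucose at the 2 h time point for any animal, n = 8.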

[9] = Clearance in fed CD-1 mouse at 1 mg/kg, iv as single dose; format: ADME, organism-based; parameters: dose 1 mg/kg, route intravenous; conditions: in vivo; procedure, shortened: as §1
[10] = Plasma concentration in C57BL/6 mouse at 3 mg/kg, po measured at 2.5 hrs; format: ADME, organism-based; parameters: dose 3 mg/kg, route oral
Procedure, shortened: (§4)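 C57BL/6 mice in the OGTT study, dosed orally at 3, 10 or 30 mg/kg. Plasma concentrations are means at 2.5 h postdose, n = 8 per dose group.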

[11] = AUC (infinity) in fed CD-1 mouse at 1 mg/kg, iv as single dose; format: ADME, organism-based; parameters: time infinity, dose 1 mg/kg, route intravenous; conditions: plasma; procedure, shortened: as §1
Mus musculus [12] = experiment: Antidiabetic activity in C57BL/6 mouse assessed as reduction in glucose AUC level at 3 mg/kg, po by oral glucose tolerance test relative to control; format: functional; parameters: scale not given: the % may be the effect or the level left; procedure, shortened: as §3
[13] = Volume of distribution at steady state in fed CD-1 mouse at 1 mg/kg, iv as single dose; format: ADME, organism-based; parameters: dose 1 mg/kg, route intravenous; conditions: in vivo, read-out: Vdss; procedure, shortened: as §1
Mus musculus [14] = experiment: Antidiabetic activity in ob/ob mouse assessed as reduction in fasting blood glucose at 3 mg/kg, po bid for 14 days by oral glucose tolerance test (reference value: 187.9 mg/dL); format: functional; conditions: dose 100 mg/kg, in the assay text read “at 100 mg/kg” for “at 3 mg/kg”
Procedure, shortened: (§5)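 ob/ob mice dosed orally b.i.d. at 3, 30 and 100 mg/kg for 14 days. On day 14 an OGTT is run, with fasting blood glucose read at −0.5 h and glucose excursion as AUC reduction. Significance is taken at p < 0.05.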

[15] = Solubility of the compound at pH 7.4; format: physicochemical; conditions: buffer
Mus musculus [16] = experiment: Antidiabetic activity in ob/ob mouse assessed as reduction in glucose excursion at 100 mg/kg, po bid for 14 days by oral glucose tolerance test; format: functional; parameters: scale not given: the % may be the effect or the level left; procedure, shortened: as §5
[17] = Extraction ratio in fed CD-1 mouse at 1 mg/kg, iv as single dose; format: ADME, organism-based; parameters: dose 1 mg/kg, route intravenous; conditions: in vivo, read-out: ERH
Procedure, shortened: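 Male CD-1 mice, fed, given a single 1 mg/kg iv dose in 40% PEG400/20% EtOH/40% saline (v/v). Extraction ratio is calculated from clearance using a mouse hepatic blood flow of 90 mL min−1 kg−1. Plasma concentrations are arithmetic means, n = 3 per time point.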

[18] = Plasma concentration in C57BL/6 mouse at 30 mg/kg, po measured at 2.5 hrs; format: ADME, organism-based; parameters: dose 30 mg/kg, route oral; procedure, shortened: as §4
Mus musculus [19] = experiment: Antidiabetic activity in C57BL/6 mouse assessed as minimum glucose level at 30 mg/kg, po measured at 2 hrs by oral glucose tolerance test relative to control; format: functional; procedure, shortened: as §3
[20] = Permeability across pig LLC-PK cells; format: ADME, cell-based, Sus scrofa
[21] = Oral bioavailability in fed CD-1 mouse at 10 mg/kg as single dose; format: ADME, organism-based; conditions: in vivo; procedure, shortened: as §2
[22] = AUClast in fed CD-1 mouse at 10 mg/kg, po as single dose; format: ADME, organism-based; parameters: time 0 - last, dose 10 mg/kg, route oral; conditions: plasma; procedure, shortened: as §2
[23] = AUClast in fed CD-1 mouse at 1 mg/kg, iv as single dose; format: ADME, organism-based; parameters: time 0 - last, dose 1 mg/kg, route intravenous; conditions: plasma; procedure, shortened: as §1
[24] = Plasma concentration in C57BL/6 mouse at 10 mg/kg, po measured at 2.5 hrs; format: ADME, organism-based; parameters: dose 10 mg/kg, route oral; procedure, shortened: as §4
Mus musculus [25] = experiment: Antidiabetic activity in ob/ob mouse assessed as reduction in glucose excursion at 30 mg/kg, po bid for 14 days by oral glucose tolerance test; format: functional; parameters: scale not given: the % may be the effect or the level left; procedure, shortened: as §5
[26] = Tmax in fed CD-1 mouse at 10 mg/kg, po as single dose; format: ADME, organism-based; parameters: dose 10 mg/kg, route oral; conditions: in vivo; procedure, shortened: as §2
Mus musculus [27] = experiment: Antidiabetic activity in C57BL/6 mouse assessed as reduction in glucose AUC level at 30 mg/kg, po by oral glucose tolerance test relative to control; format: functional; parameters: scale not given: the % may be the effect or the level left; procedure, shortened: as §3
[28] = Solubility of the compound at pH 6.5; format: physicochemical; conditions: buffer
[29] = Cmax in fed CD-1 mouse at 10 mg/kg, po as single dose; format: ADME, organism-based; parameters: dose 10 mg/kg, route oral; conditions: in vivo; procedure, shortened: as §2
[30] = Solubility of the compound at pH 1.2; format: physicochemical; conditions: buffer
Mus musculus [31] = experiment: Antidiabetic activity in ob/ob mouse assessed as reduction in glucose excursion at 3 mg/kg, po bid for 14 days by oral glucose tolerance test; format: functional; parameters: scale not given: the % may be the effect or the level left; procedure, shortened: as §5
[32] = Plasma protein binding in mouse; format: ADME; conditions: read-out: PPB (converted)
[33] = Plasma protein binding in human; format: ADME, cell-free; conditions: read-out: PPB (converted)

CCc1ncccc1Oc1cc(Sc2ccccn2)cnc1NC(=O)NCc1ccc(O)cc1
EC50 (Hexokinase-4 [1]): 172 nM | EC50 (Hexokinase-4 [2]): 1530 nM

CNC(=O)Nc1ncc(Sc2ccccn2)cc1Oc1cccnc1C
EC50 (Hexokinase-4 [1]): 262 nM | EC50 (Hexokinase-4 [2]): 1850 nM | hepatic extraction ratio at 20 min, 1 µM [3]: 0.68 | hepatic extraction ratio at 20 min, 1 µM [4]: 0.37

CCn1nccc1Oc1cc(Sc2ccccn2)cnc1NC(=O)NC
EC50 (Hexokinase-4 [1]): 319 nM | EC50 (Hexokinase-4 [2]): 472 nM | hepatic extraction ratio at 20 min, 1 µM [3]: 0.83 | hepatic extraction ratio at 20 min, 1 µM [4]: 0.45

CNC(=O)Nc1ncc(Sc2ccccn2)cc1Oc1c(C)n[nH]c1C
EC50 (Hexokinase-4 [1]): 2240 nM | EC50 (Hexokinase-4 [2]): 345 nM

CNC(=O)Nc1ncc(SCc2ccccn2)cc1Oc1cccnc1C
EC50 (Hexokinase-4 [1]): 3090 nM | EC50 (Hexokinase-4 [2]): 9300 nM

CNC(=O)Nc1ncc(SCc2ccccc2)cc1Oc1cccnc1C
EC50 (Hexokinase-4 [1]): 172 nM | EC50 (Hexokinase-4 [2]): 1170 nM | hepatic extraction ratio at 20 min, 1 µM [3]: 0.93 | hepatic extraction ratio at 20 min, 1 µM [4]: 0.93

CNC(=O)Nc1ncc(SCCCO)cc1Oc1cccnc1C
EC50 (Hexokinase-4 [1]): 550 nM | EC50 (Hexokinase-4 [2]): 714 nM | hepatic extraction ratio at 20 min, 1 µM [3]: 0.19 | hepatic extraction ratio at 20 min, 1 µM [4]: 0.15

CNC(=O)Nc1ncc(SCCCOC)cc1Oc1cccnc1C
half-life [5]: 2.67 h | fraction unbound [6]: 0.4 | AUC(0-inf) [7]: 5240 ng·h/mL | EC50 (Hexokinase-4 [1]): 182 nM | Activity (Mus musculus [8]): 28.6% | clearance [9]: 21.5 mL/min/kg | concentration at 2.5 h [10]: 46 ng/mL | AUC(0-inf) [11]: 773 ng·h/mL | Activity (Mus musculus [12]): 8% | Vd [13]: 1.98 L/kg | EC50 (Hexokinase-4 [2]): 311 nM | Activity (Mus musculus [14]): 125.9 mg/dL | solubility [15]: 282 µg/mL (≈ 778 µM) | Activity (Mus musculus [16]): 30.8% | hepatic extraction ratio [17]: 0.239 | concentration at 2.5 h [18]: 633 ng/mL | Activity (Mus musculus [19]): 73 mg/dL | hepatic extraction ratio at 20 min, 1 µM [3]: 0.34 | permeability [20]: permeable | bioavailability [21]: 67.8% | AUC(0-t) [22]: 5030 ng·h/mL | AUC(0-t) [23]: 762 ng·h/mL | hepatic extraction ratio at 20 min, 1 µM [4]: 0.32 | concentration at 2.5 h [24]: 178 ng/mL | Activity (Mus musculus [25]): 33.3% | Tmax [26]: 0.5 h | Activity (Mus musculus [27]): 30.8% | solubility [28]: 45 µg/mL (≈ 124 µM) | Cmax [29]: 2320 ng/mL | solubility [30]: > 1000 µg/mL | Activity (Mus musculus [31]): 18.4% | fraction unbound [32]: 0.26 | fraction unbound [33]: 0.38

CNC(=O)Nc1ncc(SCC2CCOCC2)cc1Oc1cccnc1C
EC50 (Hexokinase-4 [1]): 317 nM | EC50 (Hexokinase-4 [2]): 436 nM | hepatic extraction ratio at 20 min, 1 µM [3]: 0.43 | hepatic extraction ratio at 20 min, 1 µM [4]: 0.48

CNC(=O)Nc1ncc(SC2CCOCC2)cc1Oc1cccnc1C
EC50 (Hexokinase-4 [1]): 336 nM | EC50 (Hexokinase-4 [2]): 233 nM | hepatic extraction ratio at 20 min, 1 µM [3]: 0.3 | hepatic extraction ratio at 20 min, 1 µM [4]: 0.47

CNC(=O)Nc1ncc(SC2CCN(C(=O)OC(C)(C)C)CC2)cc1Oc1cccnc1C
EC50 (Hexokinase-4 [1]): 132 nM | EC50 (Hexokinase-4 [2]): 550 nM | hepatic extraction ratio at 20 min, 1 µM [3]: 0.9 | hepatic extraction ratio at 20 min, 1 µM [4]: 0.95

CNC(=O)Nc1ncc(SC2CCN(C(C)=O)CC2)cc1Oc1cccnc1C
EC50 (Hexokinase-4 [1]): 111 nM | EC50 (Hexokinase-4 [2]): 196 nM | hepatic extraction ratio at 20 min, 1 µM [3]: 0.33 | hepatic extraction ratio at 20 min, 1 µM [4]: 0.44

CNC(=O)Nc1ncc(SC2CCN(S(C)(=O)=O)CC2)cc1Oc1cccnc1C
EC50 (Hexokinase-4 [1]): 195 nM | EC50 (Hexokinase-4 [2]): 248 nM | hepatic extraction ratio at 20 min, 1 µM [3]: 0.32 | hepatic extraction ratio at 20 min, 1 µM [4]: 0.5
